The EternaBench riboswitch data

Test system: MS2 coat protein
Test: apparent Kd, MS2 coat protein; higher = weaker binding; RNA-MaP array; FMN 200 µM where present
Procedure, shortened: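 Green signal was scaled to red-channel RNA signal and control-cluster median Fmax, and the apparent Kd was taken as the median of filtered per-cluster binding-curve fits. The binding series used SNAP-549-labelled MS2 coat protein from 0.7 or 1.5 nM, doubling to 3 µM, on designs transcribed by stalled E. coli RNA polymerase on Illumina sequencing-chip clusters. Each series ran without and then with constant ligand in 100 mM Tris-HCl pH 7.5, 80 mM KCl, 4 mM MgCl2, BSA, DTT, yeast tRNA and Tween-20.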

[1] = designed as: OFF switch for flavin mononucleotide, no ligand
[2] = ligand present: flavin mononucleotide, designed as: OFF switch for flavin mononucleotide
[3] = designed as: ON switch for flavin mononucleotide, no ligand
[4] = ligand present: flavin mononucleotide, designed as: ON switch for flavin mononucleotide

| Sequence | apparent Kd [1] | apparent Kd [2] | apparent Kd [3] | apparent Kd [4] |
| --- | --- | --- | --- | --- |
| UGAUUACGAGGAUAUACAUGAGGAUCACCCAUGUAGUCAGGGCCCAUACUCCGAGCAUGUAGAAGGCGUUGUCU | 32.7 nM | 48.8 nM | – | – |
| UUACUACAUGAGGAUCACCCAUGUCAGGAUAUUGUCUAUACUUUGGAAUAUGUGUCGAUAAGAAGGGACUAUAU | 18.9 nM | 21.5 nM | – | – |
| UAUAAAAUUAUAGGAUAUCGAUAUCAAAGAUAUCGAGAAGGGUGAAUAUAAUAUUAUCUGUACAUGAGGAUCACCCAUGUUUAU | – | – | 276 nM | 87.2 nM |
| AUCCUACAUGAGGAUCACCCAUGUGAGGCCUCAAUAGGAUAUGCGUGUGCCUUGGCGCAUGCAGAAGGAUUGAAGC | – | – | 363 nM | 52.5 nM |
| UCUUGUGUUGAGGAUAUGCGCCGGCUCGCUGGCGCAGAAGGCGGCACAUGAGGAUCACCCAUGUCAGUUCGCGU | 326 nM | 78 nM | – | – |
| UUAAAUCAUGUAGGAUAUGCAUGGCGAAGCUACGCAGAAGGACAUGAGGAUCACCCAUGUUAGAGCUACCGAGUUCGGUGGCAA | 112 nM | 210 nM | – | – |
| CCCUCACAUGAGGAUCACCCAUGUCAGGAUAUCUAGUCAGACAGUGUAGCACUAAUGAAGAGAAGGGACGUAUG | 25.6 nM | 26.8 nM | – | – |
| UGGUACUAGGGAGGAUAUGGGAAGAUACAUGAGGAUCACCCAUGUUUAAGAAUGCCGAGAGGCAACUAGAAGGCCCUAGUACCC | – | – | 430 nM | 19.1 nM |
| GCCAUCGCAUGAGGAUAUGCUCCGGUUUCCGGAGCAGAAGGUAUGUCAUAAGACAUGAGGAUCACCCAUGUAGGUAAGAUGGCA | – | – | 221 nM | 31.3 nM |
| AGAUUUAAUGAGGAUAUCGUAUUGGAUAUAGUGCGAGAAGGCAUUACAUGAGGAUCACCCAUGUUUUGUUGGGA | 31.8 nM | 74.1 nM | – | – |
| CUUUUACAUGAGGAUCACCCAUGUUCUGGCGGGUCAGGAUAUAGAUCGGAUGCGUUCUGUCUAGAAGGGACAUGUU | – | – | 67.3 nM | 38.1 nM |
| GAGCGAAAGCUCAAUGUCGAUAGCAGAAGGACAUGAAAACAUGAAAACACAUGAGGAUCACCCAUGUAGGAUAUGCUAUCGACU | 9.43 nM | 84.8 nM | – | – |
| UACAGACAUGAGGAUCACCCAUGUGAGGAUAUCGAUAACAAUAAAAUAAUAUAAACAACGAGAAGGCACAGCAU | 57.4 nM | 73 nM | – | – |
| GGUGCGUUUGUGAGGAUAUGCUGGUCCUUGGCUCAGCAGAAGGCACAUGAGGAUCACCCAUGUGGUGUCGUACC | 294 nM | 41.8 nM | – | – |
| UUCGUGCAGCUUUGCUGUACGCGUACAUGAGGAUCACCCAUGUAGGAUAUAGUAGGCAAAGCUUACUAGAAGGAUAUAGUGAUC | 47.6 nM | 47.3 nM | – | – |
| GGAGCCGACACUGAGGAUAUUCAUAUUAAAACAUGAGGAUCACCCAUGUAGGCCAGAAGGCCUUGGGAGAAGGCAGGCCGGCUCG | – | – | 377 nM | 26.5 nM |
| GACAUACAUGAGGAUCACCCAUGUUCAGAAGGGCAAGGAUAUGUGUGGAAACCAUACUAUACAGAAGGUGUCUGUC | – | – | 34.7 nM | 20.3 nM |
| GCACUCAAGUUAGGAUAUGGAUCGGAAAACGAUCCAGAAGGAAUAUGGGAACAUGAGGAUCACCCAUGUUCCACAAACGAGUGC | – | – | 40.9 nM | 22.1 nM |
| AAGUUGACAGGAUAUACUUGGGCAACUUAUAUACUAAUAUAACAUGAGGAUCACCCAUGUAGAAGGGUCAGAAA | 54 nM | 72.5 nM | – | – |
| GUGCUCAUGUAAGGAUAUGCAGCCGUUUCGGCUGCAGAAGGUACUAUAAUACAUGAGGAUCACCCAUGUCUCUAUAAUUUGGUG | – | – | 113 nM | 239 nM |
| AGCACGAAAGUGCAACGAUGUACGAGAAGGACAUGAGGAUCACCCAUGUCGCUGUAACAGCAAAUGUAGGAUAUCGUACAUCGA | 5.14 nM | 5.7 nM | – | – |
| AUUGAUGUUGAGGAUAUGCUUUUAUUUGUUCUUGCAGAAGGCGAUACAUGAGGAUCACCCAUGUUCAUGGAAGU | 51.6 nM | 46.6 nM | – | – |
| AAUGAGCAGUAGAAGGCAUGUCUACGGACAUGAGGAUCACCCAUGUUGUGAAUCCGAAAGGAGCGUGAGGAUAUACUGCUCUAA | – | – | 85.6 nM | 18.8 nM |
| GGCGAACGGGCUUACAUGAGGAUCACCCAUGUAGACUCAUGGUAGGAUAUGCUGUACUUUGUACAGCAGAAGGGCCGGUGAGCU | – | – | 65.8 nM | 38.7 nM |

| Sequence | apparent Kd [1] | apparent Kd [2] | apparent Kd [3] | apparent Kd [4] |
| --- | --- | --- | --- | --- |
| GCAGGUAUACGAGGAUAUGGGUGGUACGGACAUGAGGAUCACCCAUGUCUCCCAGAAGGCGUAGCCUAACAUUAAGAGCAGGAG | – | – | 122 nM | 22.5 nM |
| GUAACUCAUGUAGGAUAUGCAUGGCGAAGCUACGCAGAAGGACAUGAGGAUCACCCAUGUUCUAGCGUCUGAGUACAGAUGCAA | 60.2 nM | 436 nM | – | – |
| CAAUCGGCACAGAAGGGUGACAUGAGGAUCACCCAUGUAGCGUGGCACUCAGGAGGAGCCACGCCACAGGAUAUGUGCCAGCAC | – | – | 50.5 nM | 53.8 nM |
| CUGAUGUUAGGAUAUCAGGCACCCGCCACUGGCAGGGCGCAUGAGAAGGGACAUGAGGAUCACCCAUGUAGUAA | 25.2 nM | 60.1 nM | – | – |
| GCUCUAUGCUAGAAGGCGUGAAACAUGAGGAUCACCCAUGUCAAAGAAGUGAGGAUAUAGCAUAGAGCAAAAGUGCGAAAGCAC | – | – | 16.9 nM | 7.32 nM |
| UAAUAGUGAGGAUAUACAGAAUCUGGGUCCCGCGUGUUGAGACAUGAGGAUCACCCAUGUAGAAGGCACAAAAU | 108 nM | 42.5 nM | – | – |
| UACAUGUGAGGAUAUUAGAUCGCUAACUGGCGGGAGCGAUCUGAGAAGGCACAUGAGGAUCACCCAUGUGUCGU | 16.9 nM | 40.2 nM | – | – |
| GCCCUAAGGCGGGCCGACCAUACAUGAGGAUCACCCAUGUCGAGAAGGUGCUCACGGGUGGGUGGCAAGGAUAUCGGGUCGGAU | – | – | 77.1 nM | 41.4 nM |
| AUUUUAUAAUAGAAGGAGGACUUCAUGAGGAUCACCCAUGUGUUAGUACUUAGGAUAUGUAAUAACAUGAGGAUCACCCAUGUC | – | – | 38.3 nM | 43.3 nM |
| AAAUAGGCAGGAUAUACAUGAAAAUUAAAAAAAAAAAAAAAACAUGAGGAUCACCCAUGUAGAAGGGUCAAAAA | 97.5 nM | 92.9 nM | – | – |
| GGUUACACAGGAUAUACAUGAGGAUCACCCAUGUCGAGCCGACCCGGAUGCACCUAAAGUAGAAGGGUGAGCUG | 21.8 nM | 22.7 nM | – | – |
| CGCUAAGAUGGGUCUAAUGGACCACAGGAUAUGCUUGUACAUGAGGAUCACCCAUGUAAUAUUGUGCAGAAGGGUGGAUUCGCG | – | – | 66.5 nM | 10.8 nM |
| AUUGUUGUUGUGAGGAUAUCGUUGAUUUUUUGAAACGAGAAGGCACAUGAGGAUCACCCAUGUUAGUUGUUGGU | 96.4 nM | 311 nM | – | – |
| CAGAAGUCAGGAUAUCCAUGGCGGCACUUGCGUGGUGGCGUGGAGAAGGGACAUGAGGAUCACCCAUGUAAAGU | 58.7 nM | 61.7 nM | – | – |
| UUCAAGGGUUGAGGAUAUCCCGGUUGUGUCCUCAUCCGCCAAGGUACAUGAGGAUCACCCAUGUGGGAGAAGGCAAUACUAGAG | 130 nM | 182 nM | – | – |
| UGUCGGAGCAGAGGAUAUACAUGAGGAUCACCCAUGUAAUAAAUCCAAGCCUGGAAACAGGCAAUGUAGAAGGCUGCUCCGACA | 16.8 nM | 80.2 nM | – | – |
| AGUACUCAAAGAGUACCAAUACGAACAUGAGGAUCACCCAUGUAGGAUAUGCUACUCAAAGAGUAGCAGAAGGACAUGUGCCUA | 18.2 nM | 82.3 nM | – | – |
| GAGUUGAAGUUAGGAUAUUGGAUAGGGACGGAAUAAGAAGGAGCAAGACAUGAGGAUCACCCAUGUGUAGAAGAAGAGAUCCUC | 352 nM | 227 nM | – | – |
| CUCUUGUUAGGAUAUCAAACCAGUGACGGAACCACUGGAAGUGAGAAGGGACAUGAGGAUCACCCAUGUAAGAA | 55.6 nM | 113 nM | – | – |
| CUCUAGUGAGGAUAUCAGUAGUAAAAAAAUAAAAUUACUACUGAGAAGGCACAUGAGGAUCACCCAUGUCUUUC | 87.1 nM | 46.5 nM | – | – |
| AAGUUCUGUGAGAAGGCGCCCUUUGCGGUUGGGCGAGGAUAUCACAUGAGGAUCACCCAUGUCGGUGCAUCAGACAGCGUAUUU | 810 nM | 156 nM | – | – |
| UGGCACCGAGGAUAUACAUGAGGAUCACCCAUGUUCGGAAAGCAUACGGUGGCUUGCUGUAGAAGGCGGGCCAC | 16.2 nM | 13 nM | – | – |
| AAAUAAAAUAUAGGAUAUGGAAACAUGAGGAUCACCCAUGUAUGAUAAGAUAAAUAAUGAUAUAGCCAGAAGGAUACAAUAUAA | – | – | 31 nM | 38.3 nM |
| GUCUGCUCGUGAGGAUAUACAACACUGCUUCGGCAGUGUAUUAAGAUCACAUGAGGAUCACCCAUGUAGAAGGCACGAGCUGAU | 14.1 nM | 252 nM | – | – |
